Most compounds without a hit are left out; they make up all but 1.4% or so of the library.
CHT block – human CHT choline transport inhibition; B-score at 10 µM; 310,000 tested, 0.86% active; Q9GZV3; CHT-expressing cells, membrane potential dye, choline response; active compounds read low;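 active = B-score over 3 SD under the library average, and starting fluorescence ratio not unusually high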;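 note: choline stimulus applied at its EC90 after an EC20 pre-addition; B-score computed on integrated fluorescence ratio after choline addition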
Target sequence (Q9GZV3 whole entry, looked up): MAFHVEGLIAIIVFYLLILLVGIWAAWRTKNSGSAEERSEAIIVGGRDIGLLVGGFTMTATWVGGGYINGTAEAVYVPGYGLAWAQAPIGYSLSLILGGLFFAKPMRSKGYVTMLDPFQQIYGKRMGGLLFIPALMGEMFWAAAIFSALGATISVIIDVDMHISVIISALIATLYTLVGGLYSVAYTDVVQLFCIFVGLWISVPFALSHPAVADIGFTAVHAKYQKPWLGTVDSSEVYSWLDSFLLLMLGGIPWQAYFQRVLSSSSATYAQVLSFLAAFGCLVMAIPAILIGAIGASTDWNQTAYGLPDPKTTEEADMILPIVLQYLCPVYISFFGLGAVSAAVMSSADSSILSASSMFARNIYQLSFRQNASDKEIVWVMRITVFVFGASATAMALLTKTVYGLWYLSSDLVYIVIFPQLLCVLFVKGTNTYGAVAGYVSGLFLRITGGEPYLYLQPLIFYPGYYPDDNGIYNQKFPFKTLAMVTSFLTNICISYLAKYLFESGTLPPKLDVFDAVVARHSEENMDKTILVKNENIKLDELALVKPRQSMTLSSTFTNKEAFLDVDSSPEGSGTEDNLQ
TNAP act hi DEA – activators of human TNAP at high phosphate acceptor concentration | 200,000 tested, under 10 active | AID 1136 | P05186 | purified TNAP, CDP-star luminescence, 1 M DEA, 30 min; active compounds read high; 0 = EDTA background, 1 = DMSO-only activity | activation factor at 20 µM;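 active = activation factor at least 2 at 20 µM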
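Dosing: 20 µM single point. System: human TNAP. Amount: TNAP 1/800 final. Incubation: 30 min, room temperature. Read-out: TNAP activation factor scaled between EDTA and DMSO control wells. Signal: luminescence from CDP-star hydrolysis. Medium: 1 M DEA, pH 9.8, Mg2+, Zn2+. Control set: EDTA negative control, DMSO positive control.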
CHT allo act – human CHT allosteric activation. Q9GZV3. CHT-expressing cells, membrane potential dye, choline EC20; active compounds read high; LV-AA mutant CHT in HEK293 cells. B-score at 10 µM. 310,000 tested, 0.49% active. AID 488977;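 active = initial fluorescence not abnormally high and integrated response B-score, plate-corrected, over 3 SD above library mean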
TNAP inh hi DEA – inhibitors of human TNAP at high phosphate acceptor concentration | inhibition, % at 20 µM | purified TNAP, CDP-star luminescence, 1 M DEA | AID 1135 | 200,000 tested, 0.03% active | P05186;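 active = over 50% inhibition of tissue-nonspecific alkaline phosphatase at 20 µM in the single-dose screen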
ABCB6 inh 2 – inhibitors of human ABC transporter ABCB6; Q9NP58; K562-ABCB6 porphyrin accumulation, flow cytometry, 1 h; active compounds read low; fluorescence ratio to DMSO, % at 10 µM; 360,000 tested, 0.19% active;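 active = fluorescence ratio to DMSO below 75%, the collection mean minus 3 SD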;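 note: signal is porphyrin accumulated inside mitochondria; lower ratio means ABCB6 inhibition with less porphyrin fluorescence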
TNAP inh noacc – inhibitors of human TNAP without phosphate acceptor; P05186; purified TNAP, CDP-star luminescence, 30 min; 200,000 tested, 0.26% active; inhibition, % at 20 µM; AID 1012;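 active = tissue-nonspecific alkaline phosphatase inhibition above about 50% at 20 µM in the single-dose screen, limit read from the data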
Of the large screens only hits and unclear results are named; the others gave an inactive call.

COC(=O)c1ccc([C@H]2C=C(C(=O)O)O[C@@H](OCc3ccc(CO)cc3)C2)cc1	none (no result: TNAP act hi DEA, TNAP inh hi DEA, TNAP inh noacc)
NNC(=O)c1cc(-c2ccco2)[nH]n1	TNAP inh noacc 75.4
CC(C)S(=O)(=O)C1=NSC2=NC(=O)/C(=C\c3ccc(OC(=O)c4ccco4)cc3)C(=N)N21	CHT block -8.2 (no result: TNAP act hi DEA, TNAP inh hi DEA, TNAP inh noacc)
O=C(O)CCn1c(SCCOc2ccccc2)nc2ccccc21	none (no result: TNAP act hi DEA, TNAP inh hi DEA, TNAP inh noacc)
O=C(C#Cc1ccccc1)c1cccc([N+](=O)[O-])c1	ABCB6 inh 2 71
Cc1ccc(C2=NNC(=O)C(c3ccc(Cl)cc3)C2)cc1 (configuration not stated)	none
O=S(=O)(c1ccc2c(c1)C(=NO)c1cc(S(=O)(=O)N3CCCCC3)ccc1-2)N1CCCCC1	ABCB6 inh 2 72
Cc1oc(-c2cccs2)cc1C(=O)N1CCCC(C)(C(=O)O)C1 (configuration not stated)	none (no result: CHT block, TNAP act hi DEA, CHT allo act, TNAP inh hi DEA, TNAP inh noacc)
Cc1nnc2c3cnn(-c4ccc(Cl)cc4)c3ncn12	TNAP inh noacc 67 (no result: CHT block, CHT allo act, ABCB6 inh 2)
CCN(CC)c1ccc(C(=O)O)cc1	none
COc1ccc(-n2nnnc2SCC(=O)c2ccc(O)c(O)c2)cc1	TNAP inh noacc 75.6
Oc1ccccc1/C=N/Nc1cc(N2CCCC2)nc(N2CCCC2)n1	none
O=C1C2C3C=CC(C3)C2C(=O)N1c1n[nH]c(CCc2ccccc2)n1 (configuration not stated)	TNAP inh noacc 68
Cc1cccc(-c2cc3nc4c(c(N5CCCC(O)C5)n3n2)CCC4)c1 (configuration not stated)	none
COc1ccc(CN2C(=O)c3cccc4cccc2c34)cc1F	none (no result: TNAP act hi DEA, TNAP inh hi DEA, TNAP inh noacc)
Cc1cc2occ(CC(=O)N(C)CC(=O)Nc3ccc(F)cc3)c2cc1C	none (no result: TNAP act hi DEA, TNAP inh hi DEA, TNAP inh noacc)
COc1ccc(N(CCCN2C(=O)c3cccc4cccc(c34)C2=O)C(=O)c2cccnc2)cc1	none
Nn1c(SCC(=O)Nc2cc(S(=O)(=O)N3CCOCC3)ccc2Cl)nnc1-c1cccnc1	none
CCN1CCN(c2nc3c(c(=O)n(C)c(=O)n3C)n2CCSc2ncccn2)CC1	CHT block -7.5
N#C/C(=C(/O)c1ccc2c(c1)OCO2)c1nc2cc(C(F)(F)F)ccc2s1	CHT block -8.3 (no result: TNAP act hi DEA, TNAP inh hi DEA, TNAP inh noacc)
CC(OC(=O)c1nn(C)c(=O)c2ccccc12)C(=O)Nc1ccc(S(N)(=O)=O)cc1 (configuration not stated)	none (no result: TNAP act hi DEA, TNAP inh hi DEA, TNAP inh noacc)
C[C@H]1CC[C@H]2C(=O)N3[C@H](c4ccccc4Br)[C@@H](C)CC[C@H]3C(=O)N2[C@@H]1c1ccccc1Br	CHT allo act 8.1 (no result: ABCB6 inh 2)
CS(=O)(=O)N(CC(=O)N1CCCC1)Cc1ccc(Cl)cc1	none
CCOC(=O)C(Sc1ncnc2c1sc1nc(N3CCOCC3)c3c(c12)CCCC3)c1ccccc1 (configuration not stated)	none (no result: CHT block, CHT allo act, ABCB6 inh 2)
CC1CCN(S(=O)(=O)c2ccc3c(c2)C(=NO)c2cc(S(=O)(=O)N4CCC(C)CC4)ccc2-3)CC1	ABCB6 inh 2 70
Cc1ccccc1CSc1nnnn1-c1ccc(C(N)=O)cc1	none (no result: TNAP act hi DEA, TNAP inh hi DEA, TNAP inh noacc)
O=C(NNC(=O)c1ccc(O)cc1O)c1ccc(Cl)cc1	TNAP inh noacc 76
Cc1nn(-c2ccc(Cl)cc2)c2[nH]c(CCl)cc(=O)c12	CHT block -9.4 (no result: TNAP act hi DEA, TNAP inh hi DEA, TNAP inh noacc)
CC12CCC(=O)N1C(C(=O)Nc1cc(S(=O)(=O)N3CCCCCC3)ccc1OCC(F)(F)F)CS2 (configuration not stated)	none (no result: TNAP act hi DEA, TNAP inh hi DEA, TNAP inh noacc)
COc1ccc(-c2[nH]nc3oc(=O)cc(C)c23)cc1	TNAP inh noacc 90
Cc1ccc(N=C2NC(=O)C(CC(=O)O)S2)cc1 (configuration not stated)	TNAP inh noacc 63.6
CCOC(=O)c1nncc(-c2ccccc2)n1	none (no result: CHT block, TNAP act hi DEA, CHT allo act, TNAP inh hi DEA, TNAP inh noacc)
COc1cc(/C=C2\SC(=Nc3ccccc3)N(CCc3c[nH]c4ccccc34)C2=O)ccc1OC(C)C(=O)O (configuration not stated)	ABCB6 inh 2 73.0
Cc1cc(C)nc(/N=C(\N)Nc2ccc(C(C)C)cc2)n1	none (no result: TNAP act hi DEA, TNAP inh hi DEA, TNAP inh noacc)
COC(=O)c1ccccc1NC(=O)CSc1n[nH]c(-c2cccnc2)n1	TNAP inh noacc 69
Nc1ncnc2c1ncn2[C@@H]1O[C@H](CNCc2ccccc2OCC(=O)N2CCCCC2)[C@@H](O)[C@H]1O	none (no result: CHT block, TNAP act hi DEA, CHT allo act, TNAP inh hi DEA, TNAP inh noacc)
COc1ccccc1-c1nc(SCC(=O)N2CCOCC2)n[nH]1	none (no result: TNAP act hi DEA, TNAP inh hi DEA, TNAP inh noacc)
O=C(c1ccc(Oc2cc(Cl)cc(Cl)c2)o1)N1CCCCC1	none (no result: TNAP act hi DEA, TNAP inh hi DEA, TNAP inh noacc)
Cc1cc(-c2ccc(/C=N/n3cnnc3)o2)c(C)c([N+](=O)[O-])c1	CHT allo act 10.6 (no result: TNAP act hi DEA, TNAP inh hi DEA, TNAP inh noacc)

High-throughput results deposited in PubChem BioAssay by several laboratories.
